According to ChEMBL document CHEMBL1926642, “Relevance of the C-5 position to schweinfurthin induced cytotoxicity” (2011):

Columns and labels:
Format in all cases: functional
[1] = system: CCRF-CEM; assay: Growth inhibition of human CCRF-CEM cells after 48 hrs by sulforhodamine B assay
[2] = system: HL-60(TB); assay: Growth inhibition of human HL-60(TB) cells after 48 hrs by sulforhodamine B assay; settings: HL-60, 48 h
Method in brief: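 Run in the NCI 60 cell-line screen as the full 5-dose assay that follows initial single-dose testing; GI50 is read from the dose series.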

[3] = system: K562; assay: Growth inhibition of human K562 cells after 48 hrs by sulforhodamine B assay; settings: K562, 48 h
[4] = system: RPMI-8226; assay: Growth inhibition of human RPMI8226 cells after 48 hrs by sulforhodamine B assay; settings: RPMI-8226, 48 h
[5] = system: EKVX; assay: Growth inhibition of human EKVX cells after 48 hrs by sulforhodamine B assay
[6] = system: HOP-92; assay: Growth inhibition of human HOP92 cells after 48 hrs by sulforhodamine B assay; settings: HOP-92, 48 h
[7] = system: NCI-H23; assay: Growth inhibition of human NCI-H23 cells after 48 hrs by sulforhodamine B assay; settings: NCI-H23, 48 h
[8] = system: A549; assay: Growth inhibition of human A549 cells after 48 hrs by sulforhodamine B assay; settings: A549, 48 h
[9] = system: NCI-H460; assay: Growth inhibition of human NCI-H460 cells after 48 hrs by sulforhodamine B assay; settings: NCI-H460, 48 h
[10] = system: HCT-116; assay: Growth inhibition of human HCT116 cells after 48 hrs by sulforhodamine B assay; settings: HCT-116, 48 h
[11] = system: SF-268; assay: Growth inhibition of human SF268 cells after 48 hrs by sulforhodamine B assay; settings: SF-268, 48 h
[12] = system: SF-295; assay: Growth inhibition of human SF295 cells after 48 hrs by sulforhodamine B assay; settings: SF-295, 48 h
[13] = system: SF-539; assay: Growth inhibition of human SF539 cells after 48 hrs by sulforhodamine B assay; settings: SF-539, 48 h
[14] = system: SNB-19; assay: Growth inhibition of human SNB19 cells after 48 hrs by sulforhodamine B assay; settings: SNB-19, 48 h
[15] = system: SNB-75; assay: Growth inhibition of human SNB75 cells after 48 hrs by sulforhodamine B assay; settings: SNB-75, 48 h
[16] = system: Malme-3M; assay: Growth inhibition of human MALME-3M cells after 48 hrs by sulforhodamine B assay
[17] = system: MDA-MB-435; assay: Growth inhibition of human MDA-MB-435 cells after 48 hrs by sulforhodamine B assay; settings: MDA-MB-435, 48 h
[18] = system: SK-MEL-28; assay: Growth inhibition of human SK-MEL-28 cells after 48 hrs by sulforhodamine B assay; settings: SK-MEL-28, 48 h
[19] = system: UACC-257; assay: Growth inhibition of human UACC257 cells after 48 hrs by sulforhodamine B assay; settings: UACC-257, 48 h
[20] = system: OVCAR-5; assay: Growth inhibition of human OVCAR5 cells after 48 hrs by sulforhodamine B assay; settings: OVCAR-5, 48 h
[21] = system: OVCAR-8; assay: Growth inhibition of human OVCAR8 cells after 48 hrs by sulforhodamine B assay; settings: OVCAR-8, 48 h
[22] = system: SK-OV-3; assay: Growth inhibition of human SKOV3 cells after 48 hrs by sulforhodamine B assay; settings: SK-OV-3, 48 h
[23] = system: UO-31; assay: Growth inhibition of human UO31 cells after 48 hrs by sulforhodamine B assay; settings: UO-31, 48 h
[24] = system: PC-3; assay: Growth inhibition of human PC3 cells after 48 hrs by sulforhodamine B assay; settings: PC-3, 48 h
[25] = system: DU-145; assay: Growth inhibition of human DU145 cells after 48 hrs by sulforhodamine B assay; settings: DU-145, 48 h
[26] = Growth inhibition of human Hs 578T cells after 48 hrs by sulforhodamine B assay
[27] = read-out: pLC50 (the source's name) (converted)

Compound: COCOc1cc(/C=C/c2cc(C=O)c3c(c2)C[C@@H]2C(C)(C)[C@H](O)CC[C@@]2(C)O3)cc(OC)c1C/C=C(\C)CCC=C(C)C
- GI50 [1]: 4.37 µM
- LC50 [1]: > 100 µM
- TGI ([1]; read-out: pTGI (converted)): > 100 µM
- GI50 [2]: 3.55 µM
- CC50 [2, 27]: > 100 µM
- TGI ([2]; read-out: pTGI (converted)): 60.3 µM
- GI50 [3]: 4.37 µM
- LC50 [3]: > 100 µM
- TGI ([3]; read-out: pTGI (converted)): 47.9 µM
- GI50 [4]: 1.17 µM
- LC50 [4]: > 100 µM
- TGI ([4]; read-out: pTGI (converted)): > 100 µM
- GI50 [5]: 5.5 µM
- LC50 (50% lethal concentration) [5]: > 100 µM
- TGI ([5]; read-out: pTGI (converted)): > 100 µM
- GI50 [6]: 15.8 µM
- LC50 [6]: > 100 µM
- TGI ([6]; read-out: pTGI (converted)): > 100 µM
- GI50 [7]: 11 µM
- LC50 [7]: > 100 µM
- TGI ([7]; read-out: pTGI (converted)): > 100 µM
- LC50 [8]: > 100 µM
- GI50 ([8]; read-out: GI50): 7.8 µM
- GI50 ([8]; read-out: pGI50 (converted)): 7.76 µM
- TGI ([8]; read-out: pTGI (converted)): > 100 µM
- GI50 [9]: 5.89 µM
- LC50 (concentration killing 50% of cells) [9]: > 100 µM
- TGI ([9]; read-out: pTGI (converted)): > 100 µM
- GI50 [10]: 6.61 µM
- LC50 [10]: > 100 µM
- TGI ([10]; read-out: pTGI (converted)): 35.5 µM
- GI50 [11]: 11 µM
- LC50 [11]: > 100 µM
- TGI ([11]; read-out: pTGI (converted)): 85.1 µM
- LC50 [12]: > 100 µM
- GI50 ([12]; read-out: GI50): 1.2 µM
- GI50 ([12]; read-out: pGI50 (converted)): 1.2 µM
- TGI ([12]; read-out: pTGI (converted)): 4.37 µM
- GI50 [13]: 0.891 µM
- LC50 [13]: > 100 µM
- TGI ([13]; read-out: pTGI (converted)): 12.9 µM
- GI50 [14]: 16.6 µM
- LC50 [14]: > 100 µM
- TGI ([14]; read-out: pTGI (converted)): > 100 µM
- GI50 [15]: 1.62 µM
- LC50 [15]: > 100 µM
- TGI ([15]; read-out: pTGI (converted)): > 100 µM
- GI50 [16]: 7.94 µM
- LC50 [16]: > 100 µM
- TGI ([16]; read-out: pTGI (converted)): 95.5 µM
- GI50 [17]: 6.76 µM
- LC50 [17]: > 100 µM
- TGI ([17]; read-out: pTGI (converted)): 69.2 µM
- GI50 [18]: 2.95 µM
- CC50 [18, 27]: > 100 µM
- TGI ([18]; read-out: pTGI (converted)): > 100 µM
- GI50 [19]: 3.98 µM
- LC50 [19]: > 100 µM
- TGI ([19]; read-out: pTGI (converted)): 49 µM
- GI50 [20]: 11.7 µM
- LC50 [20]: > 100 µM
- TGI ([20]; read-out: pTGI (converted)): > 100 µM
- GI50 [21]: 17 µM
- LC50 [21]: > 100 µM
- TGI ([21]; read-out: pTGI (converted)): 61.7 µM
- GI50 [22]: 41.7 µM
- LC50 [22]: > 100 µM
- TGI ([22]; read-out: pTGI (converted)): > 100 µM
- GI50 [23]: 4.07 µM
- LC50 [23]: > 100 µM
- TGI ([23]; read-out: pTGI (converted)): > 100 µM
- GI50 [24]: 8.13 µM
- CC50 [24, 27]: > 100 µM
- TGI ([24]; read-out: pTGI (converted)): > 100 µM
- GI50 [25]: 13.5 µM
- LC50 [25]: > 100 µM
- TGI ([25]; read-out: pTGI (converted)): > 100 µM
- GI50 [26]: 1.74 µM
- CC50 [26, 27]: > 100 µM
- TGI ([26]; read-out: pTGI (converted)): > 100 µM
